Results on 26 compounds are retold here after ChEMBL document CHEMBL1155794, “Novel N1-substituted 1,3-dihydro-2H-benzimidazol-2-ones as potent non-nucleoside reverse transcriptase inhibitors” (Bioorg Med Chem, 2008).

Data set [1] can be described thus: Selectivity index, ratio of CC50 for human MT4 cells to EC50 for HIV1 3B. It counts as toxicity, cell-based. The settings on record: read-out: Ratio CC50/EC50.
Data set [2] is described as follows: Cytotoxicity against human MT4 cells. Type of data set: cell-based. The method, boiled down: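 MT-4 cell viability measured after exposure to compound dilutions; CC50 taken as concentration lowering viability by 50%.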
In data set [3] the target is Human immunodeficiency virus type 1 reverse transcriptase (Human immunodeficiency virus 1, UniProt Q72547). Put plainly: Inhibition of HIV1 reverse transcriptase RNA-dependent DNA polymerase activity assessed as incorporation of radioactive dTTP into poly(rA)/oligo(DT).
The subject of data set [4] is Human immunodeficiency virus 1. As to the kind of experiment: Antiviral activity against HIV1 3B in human MT4 cells assessed as virus-induced cytopathogenicity after 5 days. It counts as functional, organism-based. The settings on record: Human immunodeficiency virus 1, 3B, MT4, 120 h. In short, it runs like this:
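MT-4 cells infected and treated with serial dilutions, incubated at 37 °C for 5 days; viable cell count determined; EC50 = concentration reducing virus-induced cytopathicity by 50%.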

Some results are limits rather than exact numbers.

Turning to `Cc1cc(C)cc(Cn2c(=O)[nH]c3ccc(Cl)cc32)c1`, in data set [1], the selectivity ratio turned out to be 281.
The same measure, in the same setting: to `Cc1cc(C)cc(S(=O)(=O)n2c(=O)[nH]c3ccc(Cl)cc32)c1` belongs 17800.
What is called CC50 is the concentration that lowers cell viability or growth by half. Read a low CC50 as harm at low concentration. Consider `O=c1[nH]c2ccc(Cl)cc2n1Cc1c(F)cccc1F`, for which the selectivity ratio in data set [1] is over 1890. In addition, in data set [2], the 50% cytotoxic concentration (CC50) was over 424000 nM.
The IC50 is the concentration needed to halve the response being measured. As usually defined, the EC50 is the concentration giving half of the maximal effect. As for `Cc1cc(C)cc(Cn2c(=O)[nH]c3ccc(C(F)(F)F)cc32)c1`, the half-maximal inhibitory concentration (IC50) in data set [3] is 280 nM. Moreover, the selectivity ratio in data set [1] was determined as 88. Moreover, the EC50 in data set [4] was found to be 425 nM. Moreover, in data set [2], the half-maximal cytotoxic concentration (CC50) amounted to 37400 nM.
In the same order, the values of `Cc1cc(C)cc(S(=O)(=O)n2c(=O)[nH]c3ccc(C)cc32)c1` are 100 nM, over 48900, 6.3 nM and over 308000 nM.
In the same order, the values of `Fc1cc(F)cc(Cn2c(=S)[nH]c3ccc(Cl)cc32)c1` are 160 nM, 2, over 737 nM and 1200 nM.
Taken in the same sequence, the figures for `Cc1ccc2[nH]c(=O)n(S(=O)(=O)c3c(F)cccc3F)c2c1` were 1300 nM, 11, 195 nM and 2220 nM.
For the compound `O=c1[nH]c2ccc(C(F)(F)F)cc2n1Cc1c(F)cccc1F`, the half-maximal inhibitory concentration (IC50) in data set [3] turned out to be 17 nM. Also, the selectivity ratio in data set [1] was over 77. Also, the EC50 in data set [4] stood at 5500 nM. In data set [2], this compound registered a CC50 of over 424000 nM.
As for `O=c1[nH]c2cc(F)c(Cl)cc2n1Cc1cc(F)cc(F)c1`, in data set [3], the IC50 turned out to be 3 nM. Moreover, the 50% effective concentration (EC50) in data set [4] is over 33900 nM. The CC50 in data set [2] is over 400000 nM.
As for `CC(=O)n1c(=O)n(Cc2cc(F)cc(F)c2)c2cc(Cl)ccc21`, the IC50 in data set [3] came to 38500 nM. For the same compound, in data set [1], the selectivity ratio came to 24. Also, the concentration for a half-maximal effect (EC50) in data set [4] came out at 1660 nM. This compound gave a CC50 in data set [2] of 40400 nM.
Taken in the same sequence, the figures for `Cc1cc(C)cc(Cn2c(=O)[nH]c3ccc(C)cc32)c1` were 76900 nM, 11, 75 nM and 856 nM.
Taken in the same sequence, the figures for `Cc1ccc2[nH]c(=O)n(Cc3cc(F)cc(F)c3)c2c1` were over 400000 nM, under 1, over 73000 nM and 73000 nM.
In the same order, the values of `Cc1ccc2[nH]c(=O)n(S(=O)(=O)c3cc(F)cc(F)c3)c2c1` are 200 nM, 360, 65 nM and 23400 nM.
In the case of `CC(=O)n1c(=O)n(Cc2cc(C)cc(C)c2)c2cc(Cl)ccc21`, the concentration for half-maximal inhibition (IC50) in data set [3] is over 100000 nM. Besides, in data set [1], the selectivity ratio was determined as 614. Also, in data set [4], the 50% effective concentration (EC50) worked out at 11.7 nM. This compound registered a half-maximal cytotoxic concentration (CC50) in data set [2] of 7180 nM.
In the same order, the values of `O=c1[nH]c2ccc(Cl)cc2n1Cc1cc(F)cc(F)c1` are 100 nM, over 1470, 289 nM and over 424000 nM.
On to `Fc1cccc(F)c1Cn1c(=S)[nH]c2ccc(Cl)cc21`, for which the selectivity ratio in data set [1] came out at 8. For the same compound, the EC50 in data set [4] came out at 740 nM. In data set [2], this compound had a CC50 of 5950 nM.
As for `Cc1cc(C)cc(Cn2c(=S)[nH]c3ccc(Cl)cc32)c1`, the IC50 in data set [3] is 46 nM. Besides, in data set [1], the selectivity ratio is 4. The EC50 in data set [4] came out at 76 nM. The compound further displayed a half-maximal cytotoxic concentration (CC50) in data set [2] of 305 nM.
In the same order, the values of `O=c1[nH]c2ccc(Cl)cc2n1S(=O)(=O)c1c(F)cccc1F` are 30000 nM, 124, 1570 nM and 194000 nM.
With `Cc1cc(C)cc(S(=O)(=O)n2c(=O)[nH]c3cc(F)c(Cl)cc32)c1`, the 50% inhibitory concentration (IC50) in data set [3] was 158 nM. Also, the selectivity ratio in data set [1] was determined as 310. Also, the EC50 in data set [4] is 450 nM. Besides, the CC50 in data set [2] came to 140000 nM.
In the same order, the values of `CC(=O)n1c(=O)n(Cc2c(F)cccc2F)c2cc(Cl)ccc21` are over 100000 nM, 190, 534 nM and 102000 nM.
Taken in the same sequence, the figures for `O=c1[nH]c2cc(F)c(Cl)cc2n1Cc1c(F)cccc1F` were 140 nM, 9, 29000 nM and 267000 nM.
In the same order, the values of `Cc1cc(C)cc(Cn2c(=O)[nH]c3cc(F)c(Cl)cc32)c1` are over 100000 nM, over 438, 938 nM and over 410000 nM.
As to `O=c1[nH]c2ccc(Cl)cc2n1S(=O)(=O)c1cc(F)cc(F)c1`, the IC50 in data set [3] came to 100 nM. In addition, the selectivity ratio in data set [1] was found to be 2930. The EC50 in data set [4] is 69 nM. The same compound yielded a CC50 in data set [2] of 202000 nM.
In the same order, the values of `Cc1ccc2[nH]c(=O)n(Cc3c(F)cccc3F)c2c1` are over 100000 nM, 13, 18600 nM and 236000 nM.
`O=C1Nc2ccc(Cl)cc2[C@@](C#CC2CC2)(C(F)(F)F)O1` [EFAVIRENZ] gave a CC50 in data set [2] of over 6000 nM.
In turn, `Cc1ccnc2c1NC(=O)c1cccnc1N2C1CC1` [NEVIRAPINE] had a 50% cytotoxic concentration (CC50) in data set [2] of over 15000 nM.
